# ChEMBL document CHEMBL2417509, “Synthesis and biological evaluation of prodigiosene conjugates of porphyrin, estrone and 4-hydroxytamoxifen” (2013)
# Tests used:
# Format in all cases: functional
# [1] = system: SN12C; assay: Cytotoxicity against human SN12C cells after 2 days by sulforhodamine B assay; settings: 48 h; for CC50: read-out: LC50 (the source's name)
# Outline: (§1)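 NCI60 multi-dose screen, 59 human tumour lines available. Cells exposed to compound across a 5-log mol/L concentration range for 2 days, then fixed and stained with sulphorhodamine B, optical density read. Growth inhibition calculated against time-zero control and untreated cells. GI50 derived from the dose series, average of two replicates.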
# [2] = system: CAKI-1; assay: Cytotoxicity against human CAKI-1 cells after 2 days by sulforhodamine B assay; settings: CAKI-1, 48 h; outline: as §1
# [3] = system: ACHN; assay: Cytotoxicity against human ACHN cells after 2 days by sulforhodamine B assay; settings: 48 h; outline: as §1
# [4] = system: SK-OV-3; assay: Cytotoxicity against human SKOV3 cells after 2 days by sulforhodamine B assay; settings: SK-OV-3, 48 h; outline: as §1
# [5] = system: OVCAR-5; assay: Cytotoxicity against human OVCAR5 cells after 2 days by sulforhodamine B assay; settings: OVCAR-5, 48 h; outline: as §1
# [6] = system: OVCAR-4; assay: Cytotoxicity against human OVCAR4 cells after 2 days by sulforhodamine B assay; settings: OVCAR-4, 48 h; outline: as §1
# [7] = system: OVCAR-3; assay: Cytotoxicity against human OVCAR3 cells after 2 days by sulforhodamine B assay; settings: OVCAR-3, 48 h; outline: as §1
# [8] = system: IGROV-1; assay: Cytotoxicity against human IGROV1 cells after 2 days by sulforhodamine B assay; settings: IGROV-1, 48 h; outline: as §1
# [9] = system: UACC-257; assay: Cytotoxicity against human UACC257 cells after 2 days by sulforhodamine B assay; settings: UACC-257, 48 h; for CC50: read-out: LC50 (the source's name)
# Outline: (§2)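 NCI DTP NCI60 multi-dose screen (59 human tumour lines available). Cells exposed to compound over a 5-log mol/L concentration range for 2 days, then fixed and stained with sulphorhodamine B, with optical density read. Growth inhibition calculated relative to time-zero cells and untreated cells, giving GI50 (half-maximal growth inhibition concentration). Average of two replicates.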
# [10] = system: SK-MEL-28; assay: Cytotoxicity against human SK-MEL-28 cells after 2 days by sulforhodamine B assay; settings: SK-MEL-28, 48 h; outline: as §1
# [11] = system: MDA-MB-435; assay: Cytotoxicity against human MDA-MB-435 cells after 2 days by sulforhodamine B assay; settings: MDA-MB-435, 48 h; for CC50: read-out: LC50 (the source's name); outline: as §1
# [12] = system: M14; assay: Cytotoxicity against human M14 cells after 2 days by sulforhodamine B assay; settings: M14, 48 h; for CC50: read-out: LC50 (the source's name); outline: as §1
# [13] = system: LOX IMVI; assay: Cytotoxicity against human LOXIMVI cells after 2 days by sulforhodamine B assay; settings: 48 h; outline: as §1
# [14] = system: SNB-75; assay: Cytotoxicity against human SNB75 cells after 2 days by sulforhodamine B assay; settings: SNB-75, 48 h; outline: as §2
# [15] = system: SNB-19; assay: Cytotoxicity against human SNB19 cells after 2 days by sulforhodamine B assay; settings: SNB-19, 48 h; for CC50: read-out: LC50 (the source's name); outline: as §2
# [16] = system: SF-295; assay: Cytotoxicity against human SF295 cells after 2 days by sulforhodamine B assay; settings: SF-295, 48 h; outline: as §1
# [17] = system: KM12; assay: Cytotoxicity against human KM12 cells after 2 days by sulforhodamine B assay; settings: KM12, 48 h; outline: as §1
# [18] = system: NCI-H522; assay: Cytotoxicity against human NCI-H522 cells after 2 days by sulforhodamine B assay; settings: NCI-H522, 48 h; outline: as §1
# [19] = system: COLO 205; assay: Cytotoxicity against human COLO205 cells after 2 days by sulforhodamine B assay; settings: COLO 205, 48 h; outline: as §1
# [20] = system: HOP-92; assay: Cytotoxicity against human HOP92 cells after 2 days by sulforhodamine B assay; settings: HOP-92, 48 h; for CC50: read-out: LC50 (the source's name); outline: as §1
# [21] = system: A549; assay: Cytotoxicity against human A549/ATCC cells after 2 days by sulforhodamine B assay; settings: A549, 48 h; outline: as §1
# [22] = system: RPMI-8226; assay: Cytotoxicity against human RPMI8226 cells after 2 days by sulforhodamine B assay; settings: RPMI-8226, 48 h; outline: as §1
# [23] = system: MOLT-4; assay: Cytotoxicity against human MOLT4 cells after 2 days by sulforhodamine B assay; settings: MOLT-4, 48 h; for CC50: read-out: LC50 (the source's name); outline: as §1
# [24] = system: K562; assay: Cytotoxicity against human K562 cells after 2 days by sulforhodamine B assay; settings: K562, 48 h; outline: as §1
# [25] = system: HL-60(TB); assay: Cytotoxicity against human HL-60(TB) cells after 2 days by sulforhodamine B assay; settings: HL-60, 48 h; for CC50: read-out: LC50 (the source's name)
# Outline: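 NCI60 multi-dose screen: cells exposed to compound over a 5-log mol/L concentration range for 2 days, then fixed and stained with sulphorhodamine B and optical density read. Growth inhibition calculated relative to time-zero control and untreated cells; GI50 reported as average of two replicates.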
# [26] = system: CCRF-CEM; assay: Cytotoxicity against human CCRF-CEM cells after 2 days by sulforhodamine B assay; settings: 48 h; for CC50: read-out: LC50 (the source's name); outline: as §1
# [27] = system: T47D; assay: Cytotoxicity against human T47D cells after 2 days by sulforhodamine B assay; settings: 48 h; outline: as §2
# [28] = system: DU-145; assay: Cytotoxicity against human DU145 cells after 2 days by sulforhodamine B assay; settings: DU-145, 48 h; outline: as §1
smiles,measurement,setting,value
CC/C(=C(/c1ccc(OCCN(C)C)cc1)c1ccc(OC(=O)CCC(=O)C2=C(C)/C(=C/c3[nH]c(-c4ccc[nH]4)cc3OC)N=C2C)cc1)c1ccccc1,GI50,[1],3.09 µM
same,TGI,[1],19.1 µM
same,CC50,[1],66.6 µM
same,GI50,[2],2.69 µM
same,LC50 (concentration killing 50% of the cells present at time zero),[2],58.3 µM
same,TGI,[2],16.1 µM
same,GI50,[3],2.61 µM
same,LC50 (concentration killing 50% of cells),[3],> 100 µM
same,TGI,[3],17.1 µM
same,GI50,[4],7.17 µM
same,LC50 (concentration killing 50% of starting cells),[4],> 100 µM
same,TGI,[4],30.1 µM
same,GI50,[5],6.99 µM
same,LC50,[5],53.1 µM
same,TGI,[5],22 µM
same,GI50,[6],1500 nM
same,LC50 (concentration killing 50% of cells),[6],61.5 µM
same,TGI,[6],14.8 µM
same,GI50,[7],2.11 µM
same,LC50,[7],38.7 µM
same,TGI,[7],10.6 µM
same,GI50,[8],3.66 µM
same,LC50,[8],> 100 µM
same,TGI,[8],15.3 µM
same,GI50,[9],3.39 µM
same,TGI,[9],14.8 µM
same,CC50,[9],79.7 µM
same,GI50,[10],2.94 µM
same,LC50,[10],46.3 µM
same,TGI,[10],12.7 µM
same,GI50,[11],2.55 µM
same,TGI,[11],10.3 µM
same,CC50,[11],50.5 µM
same,GI50,[12],2090 nM
same,TGI,[12],5.19 µM
same,CC50,[12],> 100 µM
same,GI50,[13],440 nM
same,LC50,[13],5.13 µM
same,TGI,[13],1.62 µM
same,GI50,[14],2.47 µM
same,LC50 (concentration killing 50% of starting cells),[14],62.9 µM
same,TGI,[14],9.92 µM
same,GI50,[15],5.49 µM
same,TGI,[15],21.9 µM
same,CC50,[15],65.9 µM
same,GI50,[16],2.63 µM
same,LC50,[16],> 100 µM
same,TGI,[16],9.12 µM
same,GI50,[17],1200 nM
same,LC50,[17],46.8 µM
same,TGI,[17],10.8 µM
same,GI50,[18],1950 nM
same,LC50,[18],28 µM
same,TGI,[18],5.89 µM
same,GI50,[19],1.9 µM
same,LC50 (concentration killing 50% of cells),[19],> 100 µM
same,TGI,[19],7.26 µM
same,GI50,[20],760 nM
same,TGI,[20],4.12 µM
same,CC50,[20],26.4 µM
same,GI50,[21],2.66 µM
same,LC50 (concentration giving 50% net cell kill),[21],55.9 µM
same,TGI,[21],10.6 µM
same,GI50,[22],1650 nM
same,LC50 (concentration killing 50% of cells present at time zero),[22],> 100 µM
same,TGI,[22],5.64 µM
same,GI50,[23],980 nM
same,TGI,[23],4.22 µM
same,CC50,[23],> 100 µM
same,GI50,[24],2390 nM
same,LC50 (concentration killing 50% of cells),[24],> 100 µM
same,TGI,[24],6.4 µM
same,GI50,[25],3.16 µM
same,TGI,[25],8.98 µM
same,CC50,[25],> 100 µM
same,GI50,[26],430 nM
same,TGI,[26],7.21 µM
same,CC50,[26],> 100 µM
same,GI50,[27],1350 nM
same,LC50 (concentration killing 50% of cells),[27],> 100 µM
same,TGI,[27],8.13 µM
same,GI50,[28],3.28 µM
same,LC50 (concentration killing 50% of starting cells),[28],41.2 µM
same,TGI,[28],16.8 µM
CCC(=C(c1ccc(OCCN(C)C)cc1)c1ccc(OC(=O)CCCCC(=O)C2=C(C)/C(=C/c3[nH]c(-c4ccc[nH]4)cc3OC)N=C2C)cc1)c1ccccc1,GI50,[1],5.37 µM
same,TGI,[1],21.4 µM
same,CC50,[1],56.2 µM
same,GI50,[2],6.31 µM
same,LC50 (concentration killing 50% of the cells present at time zero),[2],> 100 µM
same,TGI,[2],36.3 µM
same,GI50,[3],4.79 µM
same,LC50 (concentration killing 50% of cells),[3],77.6 µM
same,TGI,[3],22.9 µM
same,GI50,[4],14.1 µM
same,LC50 (concentration killing 50% of starting cells),[4],52.5 µM
same,TGI,[4],26.9 µM
same,GI50,[5],10.5 µM
same,LC50,[5],47.9 µM
same,TGI,[5],22.4 µM
same,GI50,[6],4370 nM
same,LC50 (concentration killing 50% of cells),[6],70.8 µM
same,TGI,[6],22.4 µM
same,GI50,[7],11.7 µM
same,LC50,[7],63.1 µM
same,TGI,[7],26.9 µM
same,GI50,[8],13.2 µM
same,LC50,[8],> 100 µM
same,TGI,[8],45.7 µM
same,GI50,[9],12 µM
same,TGI,[9],28.8 µM
same,CC50,[9],69.2 µM
same,GI50,[10],11.5 µM
same,LC50,[10],49 µM
same,TGI,[10],24 µM
same,GI50,[11],6.92 µM
same,TGI,[11],45.7 µM
same,CC50,[11],> 100 µM
same,GI50,[12],1820 nM
same,TGI,[12],3.98 µM
same,CC50,[12],8.71 µM
same,GI50,[13],2040 nM
same,LC50,[13],43.6 µM
same,TGI,[13],5.13 µM
same,GI50,[14],5.25 µM
same,LC50 (concentration killing 50% of starting cells),[14],44.7 µM
same,TGI,[14],18.2 µM
same,GI50,[15],8.13 µM
same,TGI,[15],23.4 µM
same,CC50,[15],56.2 µM
same,GI50,[16],7.24 µM
same,LC50,[16],45.7 µM
same,TGI,[16],20.4 µM
same,GI50,[17],3720 nM
same,LC50,[17],46.8 µM
same,TGI,[17],14.4 µM
same,GI50,[18],3550 nM
same,LC50,[18],43.6 µM
same,TGI,[18],14.4 µM
same,GI50,[19],10.7 µM
same,LC50 (concentration killing 50% of cells),[19],50.1 µM
same,TGI,[19],22.9 µM
same,GI50,[20],1120 nM
same,TGI,[20],6.31 µM
same,CC50,[20],47.9 µM
same,GI50,[21],3.89 µM
same,LC50 (concentration giving 50% net cell kill),[21],50.1 µM
same,TGI,[21],15.8 µM
same,GI50,[22],3160 nM
same,LC50 (concentration killing 50% of cells present at time zero),[22],> 100 µM
same,TGI,[22],19 µM
same,GI50,[23],1740 nM
same,TGI,[23],25.1 µM
same,CC50,[23],> 100 µM
same,GI50,[24],3160 nM
same,LC50 (concentration killing 50% of cells),[24],72.4 µM
same,TGI,[24],12.6 µM
same,GI50,[25],18.2 µM
same,TGI,[25],41.7 µM
same,CC50,[25],97.7 µM
same,GI50,[26],320 nM
same,TGI,[26],> 100 µM
same,CC50,[26],> 100 µM
same,GI50,[27],1380 nM
same,LC50 (concentration killing 50% of cells),[27],39.8 µM
same,TGI,[27],6.03 µM
same,GI50,[28],7.76 µM
same,LC50 (concentration killing 50% of starting cells),[28],50.1 µM
same,TGI,[28],20.9 µM
